Test results: ChEMBL document CHEMBL1139757, “Synthesis and evaluation of water-soluble docetaxel prodrugs-docetaxel esters of malic acid” (Bioorg Med Chem, 2007)
Converted amounts (≈) assume the structure as drawn.

Assays:
[1] = Solubility in water; assay type: physicochemical
Procedure, shortened: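 Compound suspended in water to 2 mg/mL, sonicated 15 min, then centrifuged at 13,000 rpm for 10 min. Supernatant quantified by reverse-phase HPLC with UV detection at 227 nm, taking extinction coefficients of prodrug and docetaxel as equal. Values are means of three experiments.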

[2] = Stability in PBS buffer at pH 7.4 after 48 hrs; assay type: physicochemical
A549 = test: Cytotoxicity against human A549 cells by MTT assay; assay type: functional, cell-based
Procedure, shortened: (§1)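 Cells exposed to compound for 48 h. MTT then added (final 0.5 mg/ml in RPMI-1640) for a further 4 h at 37 °C. Formazan dissolved in DMSO and absorbance read at 570 nm. IC50 for 50% inhibition of viability derived by dose–effect analysis. Three replicate wells per point, each experiment run in triplicate.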

K562 = test: Cytotoxicity against human K562 cells by MTT assay; assay type: functional, cell-based; procedure, shortened: as §1
KB = test: Cytotoxicity against human KB cells by MTT assay; assay type: functional, cell-based; procedure, shortened: as §1
MCF7 = test: Cytotoxicity against human MCF7 cells by MTT assay; assay type: functional, cell-based; procedure, shortened: as §1
Homo sapiens = organism: Homo sapiens; test: Stability in human plasma
H22 = test: Antitumor activity against mouse H22 cells xenografted ICR mouse assessed as tumor growth inhibition at 10 mg/kg, ip once daily after 7 days; assay type: functional; conditions: 168 h, route intraperitoneal
Procedure, shortened: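 Male ICR mice implanted s.c. in the armpit with H22 hepatoma cells (5 × 10⁶ per animal). Dosing began 24 h after implantation: ip once daily for 7 consecutive days at 5, 10 or 20 mg/kg. Saline served as negative control (20 mice), 10 mice per treated group. Tumors excised and weighed at day 8. Inhibition = (C − T)/C × 100 from mean tumor weights.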

Row | SMILES | solubility [1] [µg/mL] | half-life [2] [h] | half-life (Homo sapiens) [h] | IC50 (A549) [µg/mL] | IC50 (K562) [µg/mL] | IC50 (KB) [µg/mL] | IC50 (MCF7) [µg/mL] | inhibition in vivo at 10 mg/kg (H22) [%]
1 | CC(=O)O[C@@]12CO[C@@H]1C[C@H](O)[C@@]1(C)C(=O)[C@H](O)C3=C(C)[C@@H](OC(=O)[C@H](OC(=O)C[C@@H](O)C(=O)[O-])[C@@H](NC(=O)OC(C)(C)C)c4ccccc4)C[C@@](O)([C@@H](OC(=O)c4ccccc4)[C@H]21)C3(C)C.[Na+] | 620 | > 24 | 3 | > 50 | 18.8 | > 50 | > 50 | 
2 | CC(=O)O[C@@]12CO[C@@H]1C[C@H](O)[C@@]1(C)C(=O)[C@H](O)C3=C(C)[C@@H](OC(=O)[C@H](OC(=O)C[C@H](O)C(=O)[O-])[C@@H](NC(=O)OC(C)(C)C)c4ccccc4)C[C@@](O)([C@@H](OC(=O)c4ccccc4)[C@H]21)C3(C)C.[Na+] | 620 | > 24 | 3 | > 50 | 38.1 | > 50 | > 50 | 
3 | CC(=O)O[C@@]12CO[C@@H]1C[C@H](O)[C@@]1(C)C(=O)[C@H](O)C3=C(C)[C@@H](OC(=O)[C@H](OC(=O)CC(O)C(=O)[O-])[C@@H](NC(=O)OC(C)(C)C)c4ccccc4)C[C@@](O)([C@@H](OC(=O)c4ccccc4)[C@H]21)C3(C)C.[Na+] (mixture of isomers) | 620 | > 24 | 3 | 3.5 | 1.5 | 0.45 | 3.6 | 
4 | CC(=O)O[C@@]12CO[C@@H]1C[C@H](O)[C@@]1(C)C(=O)[C@H](O)C3=C(C)[C@@H](OC(=O)[C@H](O)[C@@H](NC(=O)OC(C)(C)C)c4ccccc4)C[C@@](O)([C@@H](OC(=O)c4ccccc4)[C@H]21)C3(C)C.O.O.O [DOCETAXEL] |  |  |  | 1.4 | 6.9 | 11.6 | 3.3 | 46.3

Second part, led by results:

Row | solubility [1] [µg/mL] | half-life [2] [h] | half-life (Homo sapiens) [h] | SMILES | IC50 (A549) [µg/mL] | IC50 (K562) [µg/mL] | IC50 (KB) [µg/mL] | IC50 (MCF7) [µg/mL] | inhibition in vivo at 10 mg/kg (H22) [%]
5 | 470 (≈ 509 µM) | > 48 | 4 | CC(=O)O[C@@]12CO[C@@H]1C[C@H](O)[C@@]1(C)C(=O)[C@H](O)C3=C(C)[C@@H](OC(=O)[C@H](OC(=O)CC(O)C(=O)O)[C@@H](NC(=O)OC(C)(C)C)c4ccccc4)C[C@@](O)([C@@H](OC(=O)c4ccccc4)[C@H]21)C3(C)C (some centres undefined) | > 50 | 9.5 (≈ 10.3 µM) | 3.5 (≈ 3.79 µM) | 39.2 (≈ 42.4 µM) | 
6 | 470 (≈ 509 µM) | > 48 | 4 | CC(=O)O[C@@]12CO[C@@H]1C[C@H](O)[C@@]1(C)C(=O)[C@H](O)C3=C(C)[C@@H](OC(=O)[C@H](OC(=O)C[C@@H](O)C(=O)O)[C@@H](NC(=O)OC(C)(C)C)c4ccccc4)C[C@@](O)([C@@H](OC(=O)c4ccccc4)[C@H]21)C3(C)C | > 50 | 0.85 (≈ 0.92 µM) | > 50 | > 50 | 
7 | 470 (≈ 509 µM) | > 48 | 4 | CC(=O)O[C@@]12CO[C@@H]1C[C@H](O)[C@@]1(C)C(=O)[C@H](O)C3=C(C)[C@@H](OC(=O)[C@H](OC(=O)C[C@H](O)C(=O)O)[C@@H](NC(=O)OC(C)(C)C)c4ccccc4)C[C@@](O)([C@@H](OC(=O)c4ccccc4)[C@H]21)C3(C)C | > 50 | 3.9 (≈ 4.22 µM) | > 50 | > 50 | 
8 | 430 | > 48 |  | CC(=O)O[C@@]12CO[C@@H]1C[C@H](OC(=O)CC(O)C(=O)O)[C@@]1(C)C(=O)[C@H](O)C3=C(C)[C@@H](OC(=O)[C@H](O)[C@@H](NC(=O)OC(C)(C)C)c4ccccc4)C[C@@](O)([C@@H](OC(=O)c4ccccc4)[C@H]21)C3(C)C (mixture of isomers) | > 50 | 0.069 | > 50 | > 50 | 
9 | 550 | > 48 |  | CC(=O)O[C@@]12CO[C@@H]1C[C@H](OC(=O)CC(O)C(=O)O)[C@@]1(C)C(=O)[C@H](OC(=O)CC(O)C(=O)O)C3=C(C)[C@@H](OC(=O)[C@H](OC(=O)CC(O)C(=O)O)[C@@H](NC(=O)OC(C)(C)C)c4ccccc4)C[C@@](O)([C@@H](OC(=O)c4ccccc4)[C@H]21)C3(C)C (mixture of isomers) | > 50 | 17 | > 50 | > 50 | 
